# Laboratory results published in ChEMBL document CHEMBL1165898, “Novel chromeno [2,3-b]-pyrimidine derivatives as potential anti-microbial agents” (2010).
# Active and inactive are the calls of the source. The rule behind the calls is not given here.
# What was measured:
# Staphylococcus aureus [1] = assay: Antibacterial activity against Staphylococcus aureus after 16 hrs by serial dilution method; type: functional
# Bacillus subtilis [2] = assay: Antibacterial activity against Bacillus subtilis after 16 hrs by serial dilution method; type: functional
# Escherichia coli [3] = assay: Antibacterial activity against Escherichia coli at 1.6125 to […] after 16 hrs by serial dilution method; type: functional, organism-based
# In short: (§1)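 Tube broth dilution MIC in trypticase soya broth. Colonies from a fresh plate were grown 6 h at 37 °C, adjusted to […] with sterile PBS (10⁸ cfu/mL), then diluted 10³-fold in broth to 10⁵ cfu/mL. Compounds were serially diluted across six tubes per organism and 1 mL inoculum was added. Inoculum-only and broth-only controls were run. Incubation was 16 h at 37 °C. MIC was read as no visible growth.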
# Pseudomonas aeruginosa [4] = assay: Antibacterial activity against Pseudomonas aeruginosa at 1.6125 to […] after 16 hrs by serial dilution method; type: functional, organism-based; in short: as §1
# Staphylococcus aureus [5] = assay: Antibacterial activity against Staphylococcus aureus at 1.6125 to […] after 16 hrs by serial dilution method; type: functional, organism-based; in short: as §1
# Bacillus subtilis [6] = assay: Antibacterial activity against Bacillus subtilis at 1.6125 to […] after 16 hrs by serial dilution method; type: functional, organism-based; in short: as §1
# Escherichia coli [7] = assay: Antibacterial activity against Escherichia coli after 16 hrs by serial dilution method; type: functional
# Pseudomonas aeruginosa [8] = assay: Antibacterial activity against Pseudomonas aeruginosa after 16 hrs by serial dilution method; type: functional; in short: as §1
Compound,MIC (Staphylococcus aureus [1]) [µg/mL],MIC (Bacillus subtilis [2]) [µg/mL],MIC (Escherichia coli [3]),MIC (Pseudomonas aeruginosa [4]),MIC (Staphylococcus aureus [5]),MIC (Bacillus subtilis [6]),MIC (Escherichia coli [7]) [µg/mL],MIC (Pseudomonas aeruginosa [8]) [µg/mL]
c1ccc2c(c1)Cc1c(Nc3cccc4ccccc34)ncnc1O2,1.61,1.61,inactive,inactive,–,–,–,–
Nc1ncnc2c1Cc1ccccc1O2,–,–,inactive,inactive,inactive,inactive,–,–
CO/N=C(\C(=O)N[C@@H]1C(=O)N2C(C(=O)O)=C(CSc3nc(=O)c(O)nn3C)CS[C@H]12)c1csc(N)n1 [CEFTRIAXONE],3.12,1.61,–,–,–,–,1.61,1.61
Clc1ccc(CNc2ncnc3c2Cc2ccccc2O3)cc1,1.61,1.61,–,inactive,–,–,50,–
c1ccc2c(c1)Cc1c(NC34CC5CCCC(C3)C5C4)ncnc1O2 (stereo not drawn),–,–,–,–,inactive,inactive,50,50
Cc1ccc(Nc2ncnc3c2Cc2ccccc2O3)cc1F,50,–,inactive,inactive,–,inactive,–,–

# The remaining lines, values ahead:
MIC (Staphylococcus aureus [1]) [µg/mL],MIC (Bacillus subtilis [2]) [µg/mL],MIC (Escherichia coli [3]),MIC (Pseudomonas aeruginosa [4]),MIC (Staphylococcus aureus [5]),MIC (Bacillus subtilis [6]),MIC (Escherichia coli [7]) [µg/mL],MIC (Pseudomonas aeruginosa [8]) [µg/mL],Compound
1.61,1.61,–,inactive,–,–,3.12,–,c1ccc(CN2CCC(Nc3ncnc4c3Cc3ccccc3O4)CC2)cc1
–,–,inactive,inactive,inactive,inactive,–,–,Cc1cc(C(F)(F)F)ccc1Nc1ncnc2c1Cc1ccccc1O2
–,–,inactive,–,inactive,inactive,–,25,Cc1cnc(Nc2ncnc3c2Cc2ccccc2O3)s1
1.61,1.61,inactive,inactive,–,–,–,–,Cc1ccc(C)c(Nc2ncnc3c2Cc2ccccc2O3)c1
1.61,1.61,–,inactive,–,–,25,–,c1ccc(CNc2ncnc3c2Cc2ccccc2O3)cc1
–,–,inactive,inactive,inactive,inactive,–,–,Clc1ccc(Nc2ncnc3c2Cc2ccccc2O3)c(Cl)c1
